High-throughput results (PubChem BioAssay)
KCNQ1 pot = potentiators or activators of KCNQ1 channel, primary screen, cell-based, thallium flux, high-throughput; Potassium voltage-gated channel subfamily KQT member 1 (Homo sapiens), P51787; CHO-K1 KCNQ1, thallium flux FluxOR fluorescence; hits give high values; B-score at 10 µM; hit rate 0.35% among 310,000; AID 2648, 2010;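 active means fluorescence ratio B-score, a plate-corrected score, at least three library SD, with initial intensity B-score within 5 SD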
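Test system: CHO-K1 cells stably expressing KCNQ1 / Medium: assay buffer / Also added: depolarizing K+/Tl+ stimulus, K2SO4 and Tl2SO4 each 12.5 mM in 5x stock / Incubation: 90 min dye loading and 20 min compound exposure, both at room temperature / Signal: thallium influx via FluxOR fluorescence, kinetic imaging / Evaluation: B score of baseline-normalized fluorescence ratio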
KCNK9 inh = KCNK9 potassium channel inhibitors, primary screen, HEK293 cells, thallium flux; Potassium channel subfamily K member 9 (Homo sapiens), Q9NPC2; FluxOR thallium flux fluorescence; hits give low values; B-score at 10 µM; hit rate 1.2% among 310,000; AID 488922, 2010;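 active means ratio B-score over 3 SD below the library mean, with starting fluorescence within 5 SD of its mean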;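 further: negative B-score means less thallium flux so channel inhibition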
Cl transport mod = KCC2 cotransporter modulators, thallium flux, primary screen, cell-based, HEK293 KCC2, FluoZin-2 fluorescence, MLSMR; AID 1456, 2008; KCC2 cells, thallium flux FluoZin-2 fluorescence; hit rate 2.2% among 190,000; Solute carrier family 12 member 5 (Homo sapiens), Q9H2X9; B-score of Tl+ flux slope (higher = more flux/activation; lower = inhibition) at 10 µM;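 active means thallium flux slope and its plate-corrected score both differing from the plate sample mean at a set confidence after two filtering rounds, in either direction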;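 further: slope of fluorescence scaled to starting intensity during 10 to 20 s after thallium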
KCNK3 inh = human KCNK3 channel inhibitors, primary screen, CHO cells, FluxOR thallium flux, B-score. Potassium channel subfamily K member 3 (Homo sapiens), O14649. FluxOR fluorescence; hits give low values. B-score at 10 µM. hit rate 0.84% among 340,000. AID 602410, 2012;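 active means B-score under library mean minus 4 SD, starting fluorescence ratio at most library mean plus 5 SD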;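 further: more negative B-score means stronger inhibition of thallium flux through KCNK3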
hERG rescue = hERG rescue from dofetilide block, primary screen, cell-based, CHO-hERG, FluxOR thallium flux, dofetilide IC70; dofetilide IC70 present; AID 1511, 2009; hit rate 0.51% among 310,000; activation (rescue from dofetilide block), less the hit threshold, % at 10 µM;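 active means activation above the mean of controls blocked by dofetilide plus 5 SD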;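 further: thallium influx through hERG after potassium depolarization seen as dye fluorescence rise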
Target sequence (Q12809 whole entry, looked up): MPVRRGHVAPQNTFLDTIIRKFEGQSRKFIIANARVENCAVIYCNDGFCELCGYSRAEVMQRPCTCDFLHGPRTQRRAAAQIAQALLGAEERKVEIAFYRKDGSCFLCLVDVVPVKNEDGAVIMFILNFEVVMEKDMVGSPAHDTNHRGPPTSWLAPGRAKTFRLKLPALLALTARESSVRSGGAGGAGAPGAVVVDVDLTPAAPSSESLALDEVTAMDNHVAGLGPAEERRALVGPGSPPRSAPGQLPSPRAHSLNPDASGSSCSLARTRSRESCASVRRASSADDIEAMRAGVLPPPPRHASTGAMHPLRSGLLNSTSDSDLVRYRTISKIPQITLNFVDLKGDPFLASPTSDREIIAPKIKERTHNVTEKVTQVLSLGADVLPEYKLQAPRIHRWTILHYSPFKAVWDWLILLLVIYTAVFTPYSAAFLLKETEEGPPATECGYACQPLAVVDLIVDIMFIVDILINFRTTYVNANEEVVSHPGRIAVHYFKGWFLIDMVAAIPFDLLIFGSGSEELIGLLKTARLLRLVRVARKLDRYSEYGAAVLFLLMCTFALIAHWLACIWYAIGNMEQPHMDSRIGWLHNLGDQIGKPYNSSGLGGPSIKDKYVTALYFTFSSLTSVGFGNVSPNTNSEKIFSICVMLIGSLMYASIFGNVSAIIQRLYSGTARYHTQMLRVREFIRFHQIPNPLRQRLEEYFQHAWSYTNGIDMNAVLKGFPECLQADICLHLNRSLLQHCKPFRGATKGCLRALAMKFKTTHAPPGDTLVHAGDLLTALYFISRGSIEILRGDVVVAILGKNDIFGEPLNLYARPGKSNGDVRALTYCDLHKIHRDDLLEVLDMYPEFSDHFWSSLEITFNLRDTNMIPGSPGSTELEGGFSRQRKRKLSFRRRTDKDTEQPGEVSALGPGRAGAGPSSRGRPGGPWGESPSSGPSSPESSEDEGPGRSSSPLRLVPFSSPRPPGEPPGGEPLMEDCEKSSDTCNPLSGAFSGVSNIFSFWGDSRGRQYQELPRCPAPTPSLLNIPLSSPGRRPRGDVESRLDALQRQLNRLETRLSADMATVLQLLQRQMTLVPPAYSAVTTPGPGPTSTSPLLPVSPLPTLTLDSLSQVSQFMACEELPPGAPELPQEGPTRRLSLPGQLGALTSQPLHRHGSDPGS
KCNQ1 block = inhibitors of human KCNQ1 channel, primary screen, cell-based, thallium flux, high-throughput; B-score at 10 µM; Potassium voltage-gated channel subfamily KQT member 1 (Homo sapiens), P51787; hit rate 1.3% among 310,000; CHO-K1 KCNQ1, FluxOR thallium flux fluorescence; hits give high values;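 active means compounds whose thallium flux B-score, printed positive for inhibition, exceeds three library SD while starting fluorescence stays within three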;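 further: channel opened by potassium depolarization with thallium stimulus after 20 min compound exposure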
Of the large screens only hits and unclear results are named; the others gave an inactive call. In the library only some 4.1% were active in any assay of this set; here they are far more common.

Cc1ccc(S(=O)(=O)N2CCN(C(=O)COC(=O)CCOc3ccc(C(C)(C)C)cc3)CC2)cc1	KCNQ1 block 6 (no result: Cl transport mod)
CCCCCCCC(=O)N/N=C(\C)c1ccc(O)cc1O	none
CC(=O)NC1=C(NC2CCS(=O)(=O)C2)C(=O)c2ccccc2C1=O (centres undefined)	KCNQ1 pot 12
Cc1cc(OC(F)F)ccc1NC(=O)Nc1ccc([N+](=O)[O-])cc1	KCNQ1 block 6
O=S(=O)(Nc1cccc(-n2cnnn2)c1)c1cccc(Cl)c1	KCNQ1 pot 8 (no result: Cl transport mod)
C[C@@]12C(=O)N(Cc3ccccc3)CC(=O)N1[C@H]1c3cc(Cl)ccc3OC[C@@H]1[C@@H]2c1ccccc1	none (no result: KCNQ1 pot, KCNK9 inh, Cl transport mod, hERG rescue, KCNQ1 block)
Cc1ccc(C(=O)c2cc(C)sc2NC(=O)CN2CCN(C(=O)c3ccco3)CC2)cc1	KCNQ1 block 9 (no result: Cl transport mod)
CC(=O)Nc1ccc(NC(=O)Nc2ccc3c(c2)N(C)C(=O)CS3)cc1	none
O=S(=O)(Nc1nc(-c2ccccc2)cs1)c1cc(Cl)ccc1Cl	KCNQ1 block 6 (no result: Cl transport mod)
CC1(c2cccc(Br)c2)NC(=O)N(CC(=O)Nc2ccc3c(c2)OCO3)C1=O (centres undefined)	none (no result: KCNQ1 pot, KCNK9 inh, Cl transport mod, hERG rescue, KCNQ1 block)
Cc1ccc(C(=O)/C=C\NCc2ccccc2)cc1	none (no result: Cl transport mod)
CCOC(=O)N1CCN(C(=O)c2ccc(OCC)c(OCC)c2)CC1	none
COc1ccc(S(=O)(=O)N2CCN(Cc3ccc4c(c3)OCO4)CC2)cc1	none (no result: Cl transport mod)
O=C1C=C(c2cccc3c2oc2ccccc23)CCC1	none (no result: Cl transport mod)
Cc1ccc(C2=CSC3=NS(=O)(=O)CCN23)cc1	KCNQ1 pot 9
C=CCn1c(SCC(=O)c2[nH]c(C)c(C(=O)OC)c2C)nc2scc(-c3ccc(OC)c(OC)c3)c2c1=O	none
CC1=NN(c2ccc(C)c(C)c2)C(=O)C1C(c1cccc(O)c1)C1C(=O)N(c2ccc(C)c(C)c2)N=C1C (centres undefined)	KCNK9 inh -9.8
O=C(C1CC1)N(Cc1nc2ccccc2c(=O)[nH]1)Cc1cccs1	none
O=C(Cc1ccccc1Cl)Nc1cccc(S(=O)(=O)N2CCCCCC2)c1	none (no result: KCNQ1 pot, KCNK9 inh, Cl transport mod, hERG rescue, KCNQ1 block)
c1ccc(-c2cc3ccccc3[nH]2)cc1	none (no result: Cl transport mod)
CCOC(=O)c1c(C)n(-c2ccc(C)cc2)c2ccc(OCC(O)CNCC3CCCO3)cc12 (centres undefined)	KCNQ1 block 7
O=C(N/N=C/c1ccccn1)c1cc(Br)ccc1O	KCNQ1 pot 10 (no result: Cl transport mod)
COc1ccc2nc(N3C(=O)/C(=C/c4ccc(Cl)cc4)NC3=S)sc2c1	Cl transport mod 53 (no result: KCNQ1 pot, KCNK9 inh, hERG rescue, KCNQ1 block)
Cc1nn(C)c(C(=O)NC(=S)Nc2ccccc2Br)c1Cl	KCNQ1 pot 22, hERG rescue 16.9 (no result: Cl transport mod)
COCCn1c(SCC(=O)Nc2c(C)n(C)n(-c3ccccc3)c2=O)nc2ccccc2c1=O	none (no result: KCNQ1 pot, KCNK9 inh, Cl transport mod, hERG rescue, KCNQ1 block)
CCN(CC)CC#CCC(O)(c1ccccc1)C1CCCCC1 (centres undefined)	none
Cc1cc(Cl)c(S(=O)(=O)N/N=C/c2ccc3c(c2)OCO3)c(Cl)c1	KCNQ1 block 10
COCCNC(=O)C(=O)N/N=C/c1ccc(C(=O)OC)cc1	hERG rescue 14
CCN(CC)c1ccc(/C=C(\C#N)c2ccccn2)cc1	KCNK3 inh -11, KCNQ1 block 6
CCOCCCNC(C(=O)Nc1ccc(OC)c(Cl)c1)c1ccccc1 (centres undefined)	none
COC1(OC)C(/C=C/c2ccc(Cl)cc2)C(C#N)(C#N)C1(OC)OC (centres undefined)	KCNQ1 block 10
O=C(COC(=O)c1cc(=O)[nH]c(=O)[nH]1)Nc1ccccc1F	none (no result: KCNQ1 pot, KCNK9 inh, Cl transport mod, hERG rescue, KCNQ1 block)
Cc1nn(C)c(C)c1NC(=O)CSc1nc(C2CC2)nc2c1cnn2-c1ccccc1	none
CCCCN1C(=O)C2ON(c3ccccc3C)C(c3ccco3)C2C1=O (centres undefined)	KCNK3 inh -9
O=C(O)C1=NOC(CNc2ncc(C(F)(F)F)cc2Cl)C1 (centres undefined)	none
COc1ccc2cc(C(=O)NCc3ccccc3)c(=Nc3ccc(C(=O)O)cc3)oc2c1	hERG rescue 6.8
CCOc1ccccc1/C=N/NC(=O)c1ccc(Cn2cc([N+](=O)[O-])cn2)o1	none
CN(C)c1oc(-c2ccccc2[N+](=O)[O-])nc1C#N	hERG rescue 4.7
CCCOc1ccc(C(=O)NNC(=S)NC(=O)c2cccs2)cc1	KCNQ1 pot 38, hERG rescue 8.8 (no result: Cl transport mod)
CN(C(=S)NC(=O)CCCOc1ccc(Cl)cc1Cl)c1ccccc1	Cl transport mod 39
CC1CCN(C(=O)CSc2nc3cccnc3n2C)CC1	none
Cc1ccc(S(=O)(=O)c2c(C)nn(C(C)(C)C)c2OC(=O)c2cccs2)cc1	KCNQ1 block 6 (no result: Cl transport mod)
CC(C)n1cc(NC(=O)c2cc(-c3ccccc3)on2)cn1	KCNQ1 pot 11, Cl transport mod 33
CCOc1ccc(NC(=O)C/C(C)=N/NC(=O)c2cnccn2)cc1	none (no result: Cl transport mod)
CCOC(=O)c1ccccc1NC(=O)N1CCn2c(C)ccc2C1CC (centres undefined)	none
COC(=O)c1ccccc1NC(=O)CSc1nc(NC(=O)c2ccccc2)c2c(C)c(C)oc2n1	KCNK3 inh -10
FC(F)Sc1ccc(-n2cc(-c3ccccc3)[n+]3c2CCC3)cc1	none
Fc1ccc(-c2nc3cnccn3c2NC2CCCC2)cc1	none
COc1ccc(-c2nnc(Nc3nc4c(OC)cccc4s3)o2)c(OC)c1	Cl transport mod 85
CN1CCS/C1=C/C=C1\SC(=S)N(CC(=O)O)C1=O	KCNQ1 block 14
COc1ccc(CN(C)C(=O)c2cc(-c3ccccc3)nc3ccc(C)cc23)c(OC)c1OC	KCNQ1 block 6 (no result: Cl transport mod)
COC(=O)C1CCN(C(=O)Cc2ccc(OC)c(OC)c2)CC1	none
C=CCC1(CC=C)CCCN1C(=O)c1cc(COc2ccccc2SC)on1	KCNQ1 block 7 (no result: Cl transport mod)
COC(=O)c1sccc1NC(=O)c1c(Cl)cccc1Cl	hERG rescue 4.7 (no result: Cl transport mod)
Cc1ccc(/C=C2\SC(=S)N(C3CCS(=O)(=O)C3)C2=O)o1 (centres undefined)	none
Cc1ccc(-n2ncc3c(=O)n(CC(=O)N4CCCc5ccccc54)cnc32)cc1C	Cl transport mod -3.4
C=CCN1C(=O)/C(=C2/Sc3ccc(OC)cc3N2CC)SC1=S	KCNQ1 block 6 (no result: Cl transport mod)
CC1CCc2[nH]c3ccc(C(=O)N(C)CC(=O)Nc4ccccc4C(F)(F)F)cc3c2C1 (centres undefined)	none (no result: Cl transport mod)
O=[N+]([O-])c1ccc(N2CCN(c3cccc(Cl)c3)CC2)nc1	KCNK9 inh -6.6 (no result: Cl transport mod)
CCCC[C@@H]1C[C@H]1[C@@H](NC(=O)c1cccs1)c1ccc(C(F)(F)F)cc1	KCNK9 inh -7.3 (no result: Cl transport mod, KCNK3 inh)
